Screening data: PubChem, Broad Institute
Ecoli rRNA inh: inhibits bacterial ribosomal RNA function over humanized ribosomes; E. coli WT GFP vs humanized-ribosome RFP mutants, fluorescence, 24 h; active compounds read low; DMSO median 0, no signal -100; GFP signal change (wild-type ribosome), % (test concentration not listed); 1.6% of 350,000 active; AID 720706;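 active = significant combined selectivity score with lowered wild-type GFP, culture density cut under 30%, mutant RFP and density less affected; inactive = any of these conditions unmet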
CaV13 ICDI inh: Disruptors of the CACNA1D IQ motif to Ca2+-dependent inactivation inhibitor domain association, primary screening, Förster resonance energy transfer in intact living … | HEK cells, CFP/YFP FRET ICDI-IQ, plate reader, 10 min; percent FRET-ratio fall versus neutral wells | inhibition, % at 12.3 µM | 0.098% of 340,000 active;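 active = mean replicate inhibition of at least 30% and at least 1% of replicates passing that level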;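 also: 0% = median of the neutral control wells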
CFTR F508del cor: CFTR F508del correction in bronchial cells; CFBE cells, YFP halide quenching; stimulated with forskolin plus potentiator P3; % fluorescence drop versus neutral controls; activity (quench increase), % at 7.58 µM; 0.36% of 350,000 active;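 active = mean added fluorescence quench of at least 8% versus neutral control, with both replicates also reaching 8%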;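 also: cells transiently co-express mutant CFTR-F508del with the halide-sensitive YFP; corrector assay measuring rescue of mutant channel to the surface after 24 h compound exposure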
Cneo AK release: Cryptococcus neoformans lysis via adenylate kinase release; C. neoformans lysis, adenylate kinase release luminescence, 4 h; normalised: neutral wells 0, clomiphene wells 100; lysis activity, % at 15 µM; AID 651654; 0.2% of 360,000 active;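 active = mean lysis activity across replicates of at least 80%, whatever share of replicates individually reach that level; inactive = mean lysis activity below 80%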
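Signal: Adenylate kinase release luminescence | Assay system: Log-phase Cryptococcus neoformans yeast cells | Input: Cells at 5 × 10^6 per mL | Buffer or medium: Fresh YPD growth medium | Compound: Single dose | Schedule: Static 4 h at 37 °C with compound, 1 h detection | Controls: Clomiphene | Read-out: Luminescence rise reflecting yeast cell lysis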
Active calls of the source: *; nt = no result given. The list is not random: actives were taken first. Their share in the collection is about 1.7%.

SMILES	Ecoli rRNA inh	CaV13 ICDI inh	CFTR F508del cor	Cneo AK release
Cc1ccc(NC(=O)CN(C)Cc2ccc(Cl)cc2)cc1	-30.3*	1.3	-1.0	nt
O=C(Nc1ccc(Oc2cccc(C(F)(F)F)c2)nc1)c1ccccc1	7.8	-4.1	-1.1	-0.4
COc1ccccc1S(=O)(=O)N1C[C@H](O)COC[C@@H]2O[C@H](CC(=O)O)CC[C@H]21	3.5	nt	2.2	-0.2
O=S(=O)(c1cccs1)N1CCCCN2[C@@H](CO)[C@@H](c3ccc(C4=CCCC4)cc3)[C@@H]2C1	-33.5*	nt	-3.5	10.0
C#Cc1ccc(NC(=O)C2(C)CCN2C(=O)c2cc(C)n(C)n2)cc1 (stereo not drawn)	-5.4	-10.4	8.1*	2.0
COC(=O)C1=C(C)N(Cc2ccc(Br)cc2)C(=S)NC1c1cccc(OC)c1 (stereo not drawn)	-0.5	nt	0.3	nt
COc1ccc(NC(=O)Nc2ccc3c(c2)C(=O)N([C@@H](C)CO)C[C@H](C)[C@H](CN(C)C(=O)c2ccccc2)OCCCC[C@H](C)O3)cc1	0.4	nt	6.5	54.1
C/C(N)=C(/C#N)C(=O)COC(=O)c1cc2c(s1)CCCC2	-24.1	1.4	0.2	nt
Cc1noc(C)c1S(=O)(=O)Nc1ccc2c(c1)C(=O)N([C@H](C)CO)C[C@@H](C)[C@@H](CN(C)C(=O)Cc1ccccc1)OCCCC[C@H](C)O2	-4.0	nt	-1.0	-0.4
CCC(=O)N(C)C[C@@H]1Oc2cc(-c3ccccc3OC)ccc2S(=O)(=O)N([C@H](C)CO)C[C@@H]1C	1.8	nt	-1.5	-1.0
COc1ccc(CC(=O)O/N=C(\N)c2ccc(Br)cc2)cc1OC	-16.6	-6.3	-0.2	-1.4
C[C@H]1CCCCO[C@H](CN(C)C(=O)Nc2cccc3ccccc23)[C@@H](C)CN([C@@H](C)CO)C(=O)c2cc(NC(=O)Nc3ccc(C(F)(F)F)cc3)ccc2O1	1.3	nt	0.0	0.5
CC(C)NC(=O)Nc1ccc2c(c1)CC(=O)N(C)C[C@H](C)[C@@H](CN(C)C(=O)NC(C)C)O2	-0.7	nt	nt	nt
Cn1ncc(Br)c1C(=O)NC12CC3CC(CC(C3)C1)C2	-29.9*	-19.3	nt	nt
Cc1nc(-c2cccc(NC(=O)c3ccc(Cl)c(S(=O)(=O)N4CCCC4)c3)c2)cs1	-8.3	-5.9	2.8	1.1
COc1cccc(-c2ccc3c(c2)O[C@H](CN(C)Cc2cncnc2)[C@@H](C)CN([C@H](C)CO)S3(=O)=O)c1	-6.7	nt	-0.4	3.1
C[C@H]1CN([C@@H](C)CO)C(=O)c2cc(NC(=O)C3CC3)ccc2O[C@@H]1CN(C)S(=O)(=O)c1cccs1	-2.5	nt	0.6	0.1
O=C(NC(Cc1ccccc1)C(=O)N1CCN(S(=O)(=O)c2ccccc2F)CC1)c1ccccc1 (stereo not drawn)	-1.4	-7.1	8.7*	-1.5
COc1ccc(C(C)=NNc2ccc([N+](=O)[O-])cc2S(=O)(=O)Nc2ccccc2C(=O)O)c(OC)c1	-20.1*	-17.6	-0.6	-0.4
Cc1cc(N2C(=O)C(O)=C(C(=O)c3cccs3)C2c2ccc(F)cc2)no1 (stereo not drawn)	-25.9*	-5.3	-1.2	nt
COc1ccc(/C=C2\SC(N3CCCCC3)=NC2=O)cc1	-3.6	-3.9	-2.8	0.4
CCNC(=O)[C@@H]1[C@@H](CO)[C@@H]2Cn3c(cccc3=O)[C@@H]2N1C(=O)C1CCCC1	1.9	nt	-0.3	-0.6
Cc1cc(C(=O)CCC(=O)NC(C)c2ccc(S(N)(=O)=O)cc2)c(C)s1 (stereo not drawn)	10.0	-14.6	8.8*	0.0
C[C@H]1CN([C@@H](C)CO)C(=O)Cc2cc(NC(=O)Nc3ccc(C(F)(F)F)cc3)ccc2O[C@H]1CN(C)S(=O)(=O)c1ccccc1	-1.6	nt	11.2*	2.2
CC(=O)Nc1ccc(C=NNc2ccc([N+](=O)[O-])cc2S(=O)(=O)Nc2ccccc2C(=O)O)cc1	-5.9	-5.2	-2.5	-1.8
SMILES	Ecoli rRNA inh	CaV13 ICDI inh	CFTR F508del cor	Cneo AK release
CC(C)NC(=O)Nc1cccc2c1O[C@@H](CN(C)S(C)(=O)=O)[C@@H](C)CN(C)C2=O	-0.7	nt	nt	nt
CC(C)(C)c1cc(NCCCn2ccnc2)n2ncc(-c3ccccc3)c2n1	-49.5*	-16.5	-2.6	-15.0
O=c1[nH]c2ccccc2nc1-c1c[nH]c2ccccc12	-25.6*	-8.8	3.3	-5.3
Cc1ccc(C(=O)Nc2ccc3ccccc3c2)cc1	6.2	-21.5	-7.6	-19.0
CN1C(=O)c2cc(NS(=O)(=O)c3cccc(F)c3)ccc2OC[C@@H]2O[C@@H](CC(=O)O)CC[C@H]21	-0.5	nt	3.5	96.5*
Cc1noc(C)c1NC(=O)Nc1ccc2c(c1)C(=O)N([C@H](C)CO)C[C@H](C)[C@@H](CN(C)Cc1ccc(Cl)c(Cl)c1)O2	-2.6	nt	6.0	-1.7
Cc1nn(-c2ccccc2)c(N)c1Sc1cccc([N+](=O)[O-])c1	nt	-3.2	nt	-1.2
CCOc1ccccc1N(C(=O)Nc1cccc(Cl)c1)C1=NC(C)CS1 (stereo not drawn)	-39.1	6.2	nt	-1.2
